Measurements from ChEMBL document CHEMBL1153760, “Identification and structure-activity relationships of chromene-derived selective estrogen receptor modulators for treatment of postmenopausal symptoms” (J Med Chem, 2009).
Activity calls are given as the source filed them. No cut-off for these calls is given here.

What was measured:
[1] = system: Rattus norvegicus; experiment: Decrease in bone resorption in ovariectomized rat assessed as decrease in urine deoxypyridinoline level at 0.1 to 1 mg/kg, po administered daily measured after 2 weeks; type: functional, organism-based
Outline: (§1)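 Adult (>6 months) female rats, housed singly on a casein-based diet, ovariectomized under sterile conditions and anesthesia; 6-14 per group. From 24 h after surgery, daily oral gavage of an aqueous suspension in 0.5% Methocel for 2 or 6 weeks. […] Urine deoxypyridinoline measured as bone-resorption marker.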

[2] = system: Rattus norvegicus; experiment: Decrease in plasma cholesterol level in po dosed ovariectomized rat osteopenia model administered daily measured after 2 weeks; type: functional, organism-based
[3] = Cmax in rats after 10 mg/kg oral dose; type: ADME, organism-based; design: dose 10 mg/kg, route oral; settings: rat, in vivo
Outline: (§2)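 Single-dose rat pharmacokinetics. IV dosing at 1-3 mg/kg as a solution in 10% β-cyclodextrin; oral gavage at 10 mg/kg as a uniform suspension in 0.5% methylcellulose. Blood (0.5 mL) collected into heparinized tubes by orbital sinus puncture after dosing. Plasma extracted into acetonitrile with an internal standard and analysed by LC-MS-MS against standards to obtain PK parameters.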

[4] = target: T1, Estrogen receptor (Homo sapiens, UniProt P03372); experiment: Displacement of radiolabeled estrogen from estrogen receptor alpha by scintillation counting
T1 sequence (P03372 whole entry): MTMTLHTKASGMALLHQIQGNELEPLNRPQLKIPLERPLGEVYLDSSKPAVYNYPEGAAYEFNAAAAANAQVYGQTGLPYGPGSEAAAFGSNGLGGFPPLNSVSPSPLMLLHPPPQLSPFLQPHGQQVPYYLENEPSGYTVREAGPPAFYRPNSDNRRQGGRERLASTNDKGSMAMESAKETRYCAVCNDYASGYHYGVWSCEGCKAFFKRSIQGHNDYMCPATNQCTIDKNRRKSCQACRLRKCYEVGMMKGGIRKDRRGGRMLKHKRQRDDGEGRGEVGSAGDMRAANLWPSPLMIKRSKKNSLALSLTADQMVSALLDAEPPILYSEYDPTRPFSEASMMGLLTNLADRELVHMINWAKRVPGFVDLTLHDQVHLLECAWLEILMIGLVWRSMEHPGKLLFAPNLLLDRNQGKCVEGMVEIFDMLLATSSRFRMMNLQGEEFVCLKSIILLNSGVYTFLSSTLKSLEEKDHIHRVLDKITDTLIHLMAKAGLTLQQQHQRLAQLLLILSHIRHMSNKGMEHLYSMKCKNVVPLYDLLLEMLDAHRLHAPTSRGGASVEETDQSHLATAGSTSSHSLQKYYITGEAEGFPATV

[5] = target: Estrogen receptor beta (Homo sapiens, UniProt Q92731); experiment: Inhibition of fluormone ES2 binding to estrogen receptor beta after 1 hr by fluorescence polarization assay
Estrogen receptor beta, sequence (Q92731 whole entry): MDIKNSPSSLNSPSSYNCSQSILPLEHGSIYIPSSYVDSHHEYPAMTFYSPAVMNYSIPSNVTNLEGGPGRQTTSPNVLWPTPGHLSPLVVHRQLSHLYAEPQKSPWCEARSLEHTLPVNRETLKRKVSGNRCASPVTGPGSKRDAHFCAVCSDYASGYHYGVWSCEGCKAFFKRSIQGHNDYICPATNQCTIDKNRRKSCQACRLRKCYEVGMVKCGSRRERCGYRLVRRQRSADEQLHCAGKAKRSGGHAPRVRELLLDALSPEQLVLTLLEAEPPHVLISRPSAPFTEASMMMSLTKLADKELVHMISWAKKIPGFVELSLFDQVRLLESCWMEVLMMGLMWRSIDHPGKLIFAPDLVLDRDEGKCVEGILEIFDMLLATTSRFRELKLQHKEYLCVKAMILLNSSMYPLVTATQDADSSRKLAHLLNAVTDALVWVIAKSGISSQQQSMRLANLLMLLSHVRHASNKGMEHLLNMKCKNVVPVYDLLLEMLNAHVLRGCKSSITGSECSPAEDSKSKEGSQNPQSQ

[6] = Tmax in rat at 10 mg/kg, po administered as single dose by LC-MS/MS analysis; type: ADME, organism-based; design: dose 10 mg/kg, route oral; settings: in vivo; outline: as §2
[7] = system: Rattus norvegicus; experiment: Metabolic stability in rat assessed as 2-Methoxy-5R-(-)-[4-(2-piperidin-1-ylethoxy)-phenyl]-11,12-dihydro-5H-6,13-dioxabenzo[3,4]cyclohepta[1,2-a]-naphthalen-8-ol Tmax at 2 mg/kg, iv administered as single dose by LC-MS/MS analysis; type: ADME, organism-based; design: dose 2 mg/kg, route intravenous; settings: in vivo; outline: as §2
[8] = AUC in rat at 10 mg/kg, po administered as single dose by LC-MS/MS analysis; type: ADME, organism-based; design: dose 10 mg/kg, route oral; settings: plasma; outline: as §2
[9] = system: Rattus norvegicus; experiment: Increase in uterine weight in po dosed ovariectomized rat osteopenia model administered daily measured after 2 weeks; type: functional, organism-based
[10] = system: Rattus norvegicus; experiment: Estrogenic activity in ovariectomized rat assessed as minor increase in uterine epithelial thickness at 0.1 to 1 mg/kg, po administered daily measured after 6 week by immunohistochemical analysis; type: functional, organism-based
[11] = target: T1, Estrogen receptor; experiment: Antagonist activity at estrogen receptor in human Ishikawa cells assessed as 17-beta-estradiol-induced alkaline phosphatase activity after 3 days by chemiluminescence assay; type: functional, cell-based
[12] = system: Rattus norvegicus; experiment: Increase in vaginal secretion in ovariectomized rat at 0.1 to 1 mg/kg, po administered daily measured after 2 weeks by cytology analysis; type: functional, organism-based
Outline: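 Ovariectomized adult female rats dosed daily by oral gavage (0.5% Methocel suspension) for 2 or 6 weeks from 24 h after surgery. Vaginal fluid collected with a cotton swab and its absolute weight determined per animal.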

[13] = Oral bioavailability in rat at 10 mg/kg administered as single dose by LC-MS/MS analysis; type: ADME, organism-based; settings: in vivo; outline: as §2
[14] = organism: Rattus norvegicus; experiment: animal or person; type: functional; settings: Uterus, 72 h, route oral
[15] = Half life in rat at 10 mg/kg, po administered as single dose by LC-MS/MS analysis; type: ADME, organism-based; design: dose 10 mg/kg, route oral; settings: in vivo; outline: as §2
[16] = system: Rattus norvegicus; experiment: Metabolic stability in rat assessed as 2-Methoxy-5R-(-)-[4-(2-piperidin-1-ylethoxy)-phenyl]-11,12-dihydro-5H-6,13-dioxabenzo[3,4]cyclohepta[1,2-a]-naphthalen-8-ol Tmax at 10 mg/kg, po administered as single dose by LC-MS/MS analysis; type: ADME, organism-based; design: dose 10 mg/kg, route oral; settings: in vivo; outline: as §2
[17] = system: Rattus norvegicus; experiment: Metabolite Cmax in rats after 2 mg/kg JNJ-1968990 intravenous dose; type: ADME, organism-based; design: dose 2 mg/kg, route intravenous; settings: in vivo; outline: as §2
[18] = system: Rattus norvegicus; experiment: Increase in vaginal fluidity in ovariectomized rat at 1.4 mg/kg, po administered daily measured after 6 weeks by cytology analysis; type: functional, organism-based; design: dose 1.4 mg/kg
[19] = system: Rattus norvegicus; experiment: Metabolite Cmax in rats after 10 mg/kg JNJ-1968990 oral dose; type: ADME, organism-based; design: dose 10 mg/kg, route oral; settings: in vivo; outline: as §2
[20] = system: Rattus norvegicus; experiment: Metabolic stability in rat assessed as (R)-5-[4-(2-Dimethylamino-ethoxy)-phenyl]-11,12-dihydro-5H-6,13-dioxa-benzo[3,4]cyclohepta[1,2-a]naphthalene-2,8-diol Tmax at 10 mg/kg, po administered as single dose by LC-MS/MS analysis; type: ADME, organism-based; design: dose 10 mg/kg, route oral; settings: in vivo; outline: as §2
[21] = system: Rattus norvegicus; experiment: Metabolite Cmax in rats after 10 mg/kg JNJ-26529152 oral dose; type: ADME, organism-based; design: dose 10 mg/kg, route oral; settings: in vivo; outline: as §2
[22] = system: Rattus norvegicus; experiment: Decrease in bone resorption in ovariectomized rat assessed as decrease in urine deoxypyridinoline level at 0.1 mg/kg, po administered daily measured after 2 weeks; type: functional, organism-based; design: dose 0.1 mg/kg; outline: as §1
[23] = system: Rattus norvegicus; experiment: Metabolite Cmax in rats after 10 mg/kg JNJ-26529126 oral dose; type: ADME, organism-based; design: dose 10 mg/kg, route oral; settings: in vivo; outline: as §2
[24] = system: Rattus norvegicus; experiment: Metabolic stability in rat assessed as (R)-5-[4-(2-Dimethylamino-ethoxy)-phenyl]-11,12-dihydro-5H-6,13-dioxa-benzo[3,4]cyclohepta[1,2-a]naphthalene-2,8-diol Tmax at 2 mg/kg, iv administered as single dose by LC-MS/MS analysis; type: ADME, organism-based; design: dose 2 mg/kg, route intravenous; settings: in vivo; outline: as §2

Compound	Cmax [3]	IC50 [4]	IC50 [5]	Tmax [6]	AUC [8]	Activity [9]	IC50 [11]	bioavailability [13]	inhibition in vivo at 1 mg/kg [14]	half-life [15]	Cmax_metabolite [17]	Cmax_metabolite [19]	also measured
COc1ccc2c(c1)OCCC1=C2[C@@H](c2ccc(OCCN3CCCCC3)cc2)Oc2cc(O)ccc21	228 ng/mL	5.8 nM	99 nM	6 h	6730 ng·h/mL	inactive	76 nM	61%	130%	18.6 h	15.2 ng/mL	91.4 ng/mL	Activity [1]: Active; Activity [2]: Active; Tmax [7]: 8 h; Activity [10]: Active; Activity [12]: inactive; Tmax [16]: 8 h; Activity [18]: Active
Oc1ccc2c(c1)O[C@H](c1ccc(OCCN3CCCCC3)cc1)C1=C2CCOc2cc(O)ccc21	91 ng/mL	1.1 nM	21 nM	5 h	1010 ng·h/mL	inactive	0.2 nM	11%	135%	4.8 h	1.6 ng/mL	3.9 ng/mL	Tmax [20]: 6 h; Cmax_metabolite [21]: 12 ng/mL; Activity [22]: Active; Cmax_metabolite [23]: 14 ng/mL; Tmax [24]: 8 h
